From PMC4482135 (Organometallics, 2015)
Where “and” joins values, the source holds several entries; their conditions need not be identical. Equal values may be shown once. Read-outs that look alike come from different tables or passages of the source.

Legend:
[1] = system: A2780 human ovarian carcinoma cells; settings: read-out: IC50 values, A2780; previously reported complexes; ref [4b]; cited from earlier work
[2] = system: HCT116 human colon carcinoma cells; experiment: In vitro growth inhibition; type: cell-based; settings: read-out: IC50 values, HCT-116; 24 h drug exposure, 72 h recovery, SRB assay
Outline: (§1)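 Cells seeded at 5000 per well and preincubated 48 h drug-free at 310 K. Media: RPMI-1640 (A2780), DMEM (A549, MCF7) or McCoy's 5A (HCT116), each with 10% FCS. Test compound stocks made in 5% DMSO with saline/medium 1:1, then serially diluted in medium. Exposure 24 h, PBS wash, then 72 h recovery. SRB absorbance read at 470 nm against untreated control. IC50 (50% growth inhibition) from duplicates of triplicates in two independent experiments.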

[3] = system: MCF7 human breast carcinoma cells; experiment: In vitro growth inhibition; type: cell-based; settings: read-out: IC50 values, MCF-7; 24 h drug exposure, 72 h recovery, SRB assay
Outline: as §1

[4] = system: A549 human lung carcinoma cells; experiment: In vitro growth inhibition; type: cell-based; settings: read-out: IC50 values, A549; 24 h drug exposure, 72 h recovery, SRB assay
Outline: as §1

[5] = system: A2780 human ovarian carcinoma cells; experiment: In vitro growth inhibition; type: cell-based; settings: read-out: IC50 values, A2780; 24 h drug exposure, 72 h recovery, SRB assay
Outline: as §1

[6] = Relative hydrophobicity by RP-HPLC; type: physicochemical; settings: C18, H2O/MeCN with 50 mM NaCl; longer tR = more hydrophobic
Outline: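 RP-HPLC on C18 column (150 × 4.6 mm, 5 μm). A = H2O with 50 mM NaCl; B = H2O/MeCN 1:1 with 50 mM NaCl. Gradient starts at 20% B, reaches 100% B at 15 min, holds to 40 min, returns to 20% B by 42 min; run 57 min. Flow 1 mL min–1, detection 254 nm. Samples ca. 100 μM in 10% MeOH/90% H2O with 50 mM NaCl. tR from duplicates of triplicate runs.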

[7] = system: A2780 ovarian carcinoma cells; experiment: Cellular-iridium accumulation in A2780 cells by ICP-MS; type: cell-based, human; settings: for cellular-Ir accumulation: 24 h exposure at equipotent (IC50) concentrations, no recovery, ICP-MS
Outline: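 A2780 cells, 1.5 × 10^6 per well, preincubated 24 h drug-free at 310 K in humidified 5% CO2. Then 24 h exposure to test complex. Cells trypsinised, counted and pelleted; pellets digested overnight in 73% HNO3 at 353 K, then diluted to 5% HNO3. 193Ir measured by ICP-MS (no-gas mode, duplicate readings, 0–100 ppb calibration). Triplicates in two independent experiments.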

[8] = system: 9-ethylguanine (9-EtG); experiment: Binding to nucleobase 9-ethylguanine by 1H NMR
Outline: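 Test complex (ca. 500 μM) and 9-EtG (ca. 500 μM), about 1:1, in 26.7% MeOD-d4/73.3% D2O with 4 mM NaCl, so the complex is mainly the Ir–Cl form. Held at 310 K, pH* 7.4. 1H NMR (600 MHz) recorded 15 min and 24 h after nucleobase addition. Adduct percentage taken from 1H NMR peak integrations.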

[9] = system: 9-methyladenine (9-MeA); experiment: Binding to nucleobase 9-methyladenine by 1H NMR; settings: co-incubation with equimolar 9-EtG and 9-MeA, 310 K, pH* 7.4
Outline: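 Competition run: test complex (ca. 500 μM) with equimolar 9-EtG and 9-MeA in 26.7% MeOD-d4/73.3% D2O at 310 K, pH* 7.4. 1H NMR (600 MHz) recorded 15 min and 24 h after nucleobase addition. Percentage bound to each nucleobase calculated from 1H NMR peak integrations.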

[10] = Catalytic oxidation of NADH to NAD+ by UV-visible spectroscopy; settings: complex 2.5 μM, NADH 69, 103, 146 μM, 310 K, pH 7.5
Outline: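 Test complex fixed at 2.5 μM with NADH at 69, 103 or 146 μM, in 5 mM Na2HPO4/NaH2PO4 buffer pH 7.5 (0.5% MeOH/99.5% H2O), 310 K, 24 h. NADH loss followed by UV–vis at 339 nm (εNADH = 6220 cm–1 M–1). Rate constant k taken from first-order kinetic plots in [NADH].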

[11] = system: A2780 human ovarian cancer cells; experiment: Cellular-iridium distribution in A2780 cells; type: cell-based; settings: IC50 concentrations

| Structure (SMILES) | IC50 [2] [µM] | IC50 [3] [µM] | IC50 [4] [µM] | IC50 [5] [µM] | tR by RP-HPLC (relative hydrophobicity) [6] | cellular-Ir accumulation [7] | also measured |
| --- | --- | --- | --- | --- | --- | --- | --- |
| Cc1c(-c2ccccc2)c(C)[c-](C)c1C.[Cl-].[Ir+3].[c-]1ccccc1-c1ccccn1 (stereo not shown) [Complex 17, [(η^5-Cp^xPh)Ir(2-phenylpyridine)Cl]] |  |  |  |  |  |  | IC50 [1]: 2.14 ± 0.5 µM |
| Cc1c(C)c(C)[c-](C)c1C.Fc1ccc[c-]c1-c1ccccn1.[Cl-].[Ir+3] [Complex 1, [(η^5-Cp*)Ir(2-(2′-fluorophenyl)pyridine)Cl]] | 3.7 ± 0.3 | 9.6 ± 0.4 | 10.36 ± 0.07 |  |  |  |  |
| Cc1c(C)c(C)[c-](C)c1C.Oc1c[c-]c(-c2ccccn2)cc1.[Cl-].[Ir+3] [Complex 11, [(η^5-Cp*)Ir(2-(4′-hydroxyphenyl)pyridine)Cl]] | 29.3 ± 0.8 | 28.6 ± 0.9 | 56.67 ± 0.04 | 47.3 ± 0.1 | 15.11 min and 15.1 min and 15.11 ± 0.03 min | 1.58 ng Ir × 10^6 A2780 cells and 1.6 ng Ir × 10^6 A2780 cells and 1.6 ± 0.1 ng Ir × 10^6 A2780 cells |  |
| Cc1c(C)c(C)[c-](C)c1C.Oc1ccc(-c2[c-]cccc2)nc1.[Cl-].[Ir+3] [Complex 12, [(η^5-Cp*)Ir(2-phenyl-5-hydroxypyridine)Cl]] |  |  |  | 13.3 ± 0.88 | 17.8 min and 17.8 ± 0.2 min | 10.2 ng Ir × 10^6 A2780 cells and 10.2 ± 0.2 ng Ir × 10^6 A2780 cells | fold cellular-iridium accumulation relative to isomer 11 ([7]; A2780 cells, IC50 concentrations): 6 times |
| Cc1c(C)c(C)[c-](C)c1C.Fc1ccc(-c2[c-]cccc2)nc1.[Cl-].[Ir+3] [Complex 4, [(η^5-Cp*)Ir(2-phenyl-5-fluoropyridine)Cl]] |  |  |  |  | 18.60 ± 0.02 min | 11.1 ± 0.1 ng Ir × 10^6 A2780 cells | binding to 9-EtG in the presence of 4 mM NaCl ([8]; 4 mM NaCl (Ir-Cl species), after 15 min): 100%; binding to 9-EtG in the presence of 4 mM NaCl ([8]; 4 mM NaCl (Ir–Cl species), after 24 h, 310 K): 100%; binding to 9-MeA in the presence of 9-EtG (competitive binding) [9]: 5–10%; average rate constant k, first-order with respect to [NADH] [10]: 4.03 × 10^–4 min^–1; iridium in cell membrane and particulate fractions [11]: 17.9%; iridium in cytoskeletal fraction [11]: 6.1%; iridium in cytosol fraction [11]: 69.2%; iridium in nuclear fraction [11]: 6.7% |
| N.N.[Cl][Pt][Cl] [cisplatin, reference compound] | 5.2 ± 0.3 | 7 ± 0.1 | 3.5 ± 0.2 | 1.2 ± 0.2 |  |  |  |
